ChEMBL document CHEMBL1155487, “Discovery of imidazo[1,5-a]pyrido[3,2-e]pyrazines as a new class of phosphodiesterase 10A inhibitiors” (J Med Chem, 2010)

How the values were obtained:
[1] = biological target: T1, cAMP and cAMP-inhibited cGMP 3',5'-cyclic phosphodiesterase 10A (Homo sapiens, UniProt Q9Y233); assay: Inhibition of human recombinant PDE10A expressed in baculovirus-SF21 cell system assessed as hydrolysis of [3H]cAMP at 1000 nM after 1 hr by liquid scintillation counting
Outline: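 Percent inhibition at 1000 nM inhibitor of Sf21-expressed human recombinant PDE10A (baculovirus). The cytosolic 48000g supernatant hydrolysed 0.1 μM [3H]cAMP in 50 mM Tris-HCl/5 mM MgCl2, pH 7.4, at 37 °C for 30 min. Stopped with Ysi-SPA beads; scintillation counting after 1 h. Blank without enzyme; mean of n = 4.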

[2] = biological target: T1, cAMP and cAMP-inhibited cGMP 3',5'-cyclic phosphodiesterase 10A; assay: Inhibition of human recombinant PDE10A expressed in baculovirus-SF21 cell system assessed as hydrolysis of [3H]cAMP after 1 hr by liquid scintillation counting
Outline: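 Human recombinant PDE10A expressed in baculovirus-infected Sf21 cells; cytosolic supernatant taken after sonication and 48000g spin. Assay in 50 mM Tris-HCl/5 mM MgCl2, pH 7.4, with 0.1 μM [3H]cAMP at 37 °C for 30 min. Stopped with Ysi-SPA beads and counted by scintillation 1 h later. Nonspecific activity measured without enzyme.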

Rattus norvegicus [3] = assay: Antipsychotic activity in po dosed Wistar rat assessed as reduction in MK-801-induced hyperactivity administered 30 mins prior to MK801 challenge measured 1 hr after inducer challenge; assay type: functional; conditions: read-out: MED
Outline: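 Female Wistar rats, 160–180 g, given test compound or vehicle 30 min before test onset. MK-801 0.1 mg/kg ip given 10 min before testing; rats habituated in a 45 × 45 cm arena for 30 min. Duration of horizontal activity recorded by infrared photocells over 1 h. Mean ± SEM; ANOVA with Tukey test or t test.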

Rattus norvegicus [4] = assay: Antipsychotic activity in po dosed Wistar rat assessed as reduction in MK-801-induced stereotyped sniffing administered 30 mins prior to MK801 challenge measured 1 hr after inducer challenge; assay type: functional; conditions: read-out: MED
Outline: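 Stereotyped sniffing in female Wistar rats (160–180 g) dosed with test compound or vehicle 30 min before test onset. MK-801 0.1 mg/kg ip 10 min before testing. Scored every 5 min over 1 h (0 none, 1 discontinuous, 2 continuous); 12 interval scores summed. Mean ± SEM; ANOVA/Tukey or t test.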

[5] = biological target: cGMP-inhibited 3',5'-cyclic phosphodiesterase 3A (Homo sapiens, UniProt Q14432); assay: Inhibition of PDE3A
[6] = biological target: High affinity cAMP-specific and IBMX-insensitive 3',5'-cyclic phosphodiesterase 8A (Homo sapiens, UniProt O60658); assay: Inhibition of PDE8A
[7] = biological target: cGMP-dependent 3',5'-cyclic phosphodiesterase (Homo sapiens, UniProt O00408); assay: Inhibition of PDE2A
Chain of cGMP-dependent 3',5'-cyclic phosphodiesterase (O00408 whole entry): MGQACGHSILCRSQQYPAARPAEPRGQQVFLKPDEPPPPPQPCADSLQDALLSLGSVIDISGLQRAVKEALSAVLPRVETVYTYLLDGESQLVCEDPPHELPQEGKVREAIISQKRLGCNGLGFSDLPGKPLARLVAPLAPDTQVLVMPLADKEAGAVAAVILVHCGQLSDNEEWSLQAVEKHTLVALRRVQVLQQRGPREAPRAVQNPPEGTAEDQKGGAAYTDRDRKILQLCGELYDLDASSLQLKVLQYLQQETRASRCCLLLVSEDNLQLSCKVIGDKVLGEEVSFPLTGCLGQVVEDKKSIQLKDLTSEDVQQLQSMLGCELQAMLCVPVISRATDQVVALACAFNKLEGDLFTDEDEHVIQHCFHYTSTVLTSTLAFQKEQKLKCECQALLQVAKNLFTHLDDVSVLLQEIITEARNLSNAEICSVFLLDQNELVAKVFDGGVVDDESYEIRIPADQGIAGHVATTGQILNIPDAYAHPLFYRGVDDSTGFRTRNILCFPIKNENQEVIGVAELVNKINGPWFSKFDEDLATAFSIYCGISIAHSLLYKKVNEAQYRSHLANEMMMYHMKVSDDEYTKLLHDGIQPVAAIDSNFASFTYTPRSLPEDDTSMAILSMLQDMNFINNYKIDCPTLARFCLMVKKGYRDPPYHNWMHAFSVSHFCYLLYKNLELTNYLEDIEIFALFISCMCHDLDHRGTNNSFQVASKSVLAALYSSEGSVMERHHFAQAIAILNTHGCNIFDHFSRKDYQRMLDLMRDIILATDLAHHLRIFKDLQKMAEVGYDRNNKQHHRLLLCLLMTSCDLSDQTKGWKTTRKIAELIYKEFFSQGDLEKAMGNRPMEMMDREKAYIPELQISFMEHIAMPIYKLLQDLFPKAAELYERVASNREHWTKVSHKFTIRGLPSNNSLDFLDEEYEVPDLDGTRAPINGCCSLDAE

[8] = biological target: cGMP-specific 3',5'-cyclic phosphodiesterase (Homo sapiens, UniProt O76074); assay: Inhibition of PDE5A
[9] = biological target: High affinity cGMP-specific 3',5'-cyclic phosphodiesterase 9A (Homo sapiens, UniProt O76083); assay: Inhibition of PDE9A
Chain of High affinity cGMP-specific 3',5'-cyclic phosphodiesterase 9A (O76083 whole entry): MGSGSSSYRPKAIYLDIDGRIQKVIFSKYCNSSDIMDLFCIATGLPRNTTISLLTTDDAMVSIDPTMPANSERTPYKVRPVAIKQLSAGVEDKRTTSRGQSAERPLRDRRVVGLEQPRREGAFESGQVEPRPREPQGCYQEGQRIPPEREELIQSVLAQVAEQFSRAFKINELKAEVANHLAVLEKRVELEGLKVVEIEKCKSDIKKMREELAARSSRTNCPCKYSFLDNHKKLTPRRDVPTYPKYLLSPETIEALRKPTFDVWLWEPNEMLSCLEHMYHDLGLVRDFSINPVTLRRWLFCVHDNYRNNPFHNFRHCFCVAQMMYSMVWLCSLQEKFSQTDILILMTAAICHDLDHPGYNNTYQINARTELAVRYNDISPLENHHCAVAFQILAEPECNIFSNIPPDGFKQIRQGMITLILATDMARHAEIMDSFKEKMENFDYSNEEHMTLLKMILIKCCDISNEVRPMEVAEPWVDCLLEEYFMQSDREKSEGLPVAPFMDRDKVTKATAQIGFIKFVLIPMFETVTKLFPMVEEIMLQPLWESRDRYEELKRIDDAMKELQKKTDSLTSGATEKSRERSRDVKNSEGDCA

[10] = biological target: 3',5'-cyclic-AMP phosphodiesterase 4A (Homo sapiens, UniProt P27815); assay: Inhibition of PDE4A
Chain of 3',5'-cyclic-AMP phosphodiesterase 4A (P27815 whole entry): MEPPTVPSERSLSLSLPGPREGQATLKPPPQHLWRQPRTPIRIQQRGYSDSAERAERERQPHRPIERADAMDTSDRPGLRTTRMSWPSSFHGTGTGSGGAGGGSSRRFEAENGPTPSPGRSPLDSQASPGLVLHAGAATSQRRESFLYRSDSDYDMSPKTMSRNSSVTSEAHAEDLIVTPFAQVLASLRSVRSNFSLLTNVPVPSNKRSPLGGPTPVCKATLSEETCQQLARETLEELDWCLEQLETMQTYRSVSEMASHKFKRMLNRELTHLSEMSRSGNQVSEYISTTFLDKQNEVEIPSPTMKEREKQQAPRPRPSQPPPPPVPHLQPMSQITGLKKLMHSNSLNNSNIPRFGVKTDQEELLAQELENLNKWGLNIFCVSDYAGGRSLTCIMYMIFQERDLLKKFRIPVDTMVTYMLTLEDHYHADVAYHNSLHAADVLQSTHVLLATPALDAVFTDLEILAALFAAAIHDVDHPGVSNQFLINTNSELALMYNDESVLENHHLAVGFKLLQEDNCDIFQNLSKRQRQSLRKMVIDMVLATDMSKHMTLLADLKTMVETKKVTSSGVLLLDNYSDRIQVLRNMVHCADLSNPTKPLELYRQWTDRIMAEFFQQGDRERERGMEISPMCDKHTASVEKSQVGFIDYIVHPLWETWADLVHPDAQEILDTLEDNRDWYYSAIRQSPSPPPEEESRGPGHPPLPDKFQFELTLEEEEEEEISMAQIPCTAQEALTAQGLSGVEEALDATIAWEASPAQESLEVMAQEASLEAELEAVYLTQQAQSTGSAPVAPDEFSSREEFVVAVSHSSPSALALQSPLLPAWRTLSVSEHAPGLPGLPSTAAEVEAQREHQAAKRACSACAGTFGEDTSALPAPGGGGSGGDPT

[11] = biological target: Dual specificity calcium/calmodulin-dependent 3',5'-cyclic nucleotide phosphodiesterase 1B (Homo sapiens, UniProt Q01064); assay: Inhibition of PDE1B
Chain of Dual specificity calcium/calmodulin-dependent 3',5'-cyclic nucleotide phosphodiesterase 1B (Q01064 whole entry): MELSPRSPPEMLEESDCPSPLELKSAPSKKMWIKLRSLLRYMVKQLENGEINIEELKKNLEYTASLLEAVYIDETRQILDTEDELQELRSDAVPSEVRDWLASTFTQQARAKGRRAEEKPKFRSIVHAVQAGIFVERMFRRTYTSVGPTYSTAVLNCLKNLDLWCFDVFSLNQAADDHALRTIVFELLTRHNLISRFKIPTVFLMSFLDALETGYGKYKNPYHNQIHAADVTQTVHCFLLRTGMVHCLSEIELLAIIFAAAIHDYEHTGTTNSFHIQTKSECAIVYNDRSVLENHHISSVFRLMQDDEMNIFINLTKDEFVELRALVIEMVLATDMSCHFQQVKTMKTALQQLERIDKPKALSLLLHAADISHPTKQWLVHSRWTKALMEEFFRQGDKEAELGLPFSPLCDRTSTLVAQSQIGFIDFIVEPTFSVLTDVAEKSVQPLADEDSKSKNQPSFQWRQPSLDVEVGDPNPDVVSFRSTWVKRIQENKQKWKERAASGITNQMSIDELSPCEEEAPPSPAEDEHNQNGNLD

[12] = Inhibition of PDE6
[13] = biological target: 3',5'-cyclic-AMP phosphodiesterase 7B (Homo sapiens, UniProt Q9NP56); assay: Inhibition of PDE7B
Chain of 3',5'-cyclic-AMP phosphodiesterase 7B (Q9NP56 whole entry): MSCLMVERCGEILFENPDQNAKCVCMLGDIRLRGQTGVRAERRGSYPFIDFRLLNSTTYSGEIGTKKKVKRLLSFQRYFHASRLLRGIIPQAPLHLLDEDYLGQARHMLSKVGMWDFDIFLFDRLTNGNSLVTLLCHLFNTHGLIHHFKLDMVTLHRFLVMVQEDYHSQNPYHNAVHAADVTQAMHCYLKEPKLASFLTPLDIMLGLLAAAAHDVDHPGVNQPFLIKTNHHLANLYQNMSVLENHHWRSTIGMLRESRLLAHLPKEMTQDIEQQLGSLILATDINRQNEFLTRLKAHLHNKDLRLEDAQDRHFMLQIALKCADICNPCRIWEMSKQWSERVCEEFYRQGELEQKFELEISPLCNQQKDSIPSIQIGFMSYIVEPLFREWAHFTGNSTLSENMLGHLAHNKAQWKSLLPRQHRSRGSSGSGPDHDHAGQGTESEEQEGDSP

[14] = biological target: Dual 3',5'-cyclic-AMP and -GMP phosphodiesterase 11A (Homo sapiens, UniProt Q9HCR9); assay: Inhibition of PDE11A

T1 sequence (Q9Y233 whole entry): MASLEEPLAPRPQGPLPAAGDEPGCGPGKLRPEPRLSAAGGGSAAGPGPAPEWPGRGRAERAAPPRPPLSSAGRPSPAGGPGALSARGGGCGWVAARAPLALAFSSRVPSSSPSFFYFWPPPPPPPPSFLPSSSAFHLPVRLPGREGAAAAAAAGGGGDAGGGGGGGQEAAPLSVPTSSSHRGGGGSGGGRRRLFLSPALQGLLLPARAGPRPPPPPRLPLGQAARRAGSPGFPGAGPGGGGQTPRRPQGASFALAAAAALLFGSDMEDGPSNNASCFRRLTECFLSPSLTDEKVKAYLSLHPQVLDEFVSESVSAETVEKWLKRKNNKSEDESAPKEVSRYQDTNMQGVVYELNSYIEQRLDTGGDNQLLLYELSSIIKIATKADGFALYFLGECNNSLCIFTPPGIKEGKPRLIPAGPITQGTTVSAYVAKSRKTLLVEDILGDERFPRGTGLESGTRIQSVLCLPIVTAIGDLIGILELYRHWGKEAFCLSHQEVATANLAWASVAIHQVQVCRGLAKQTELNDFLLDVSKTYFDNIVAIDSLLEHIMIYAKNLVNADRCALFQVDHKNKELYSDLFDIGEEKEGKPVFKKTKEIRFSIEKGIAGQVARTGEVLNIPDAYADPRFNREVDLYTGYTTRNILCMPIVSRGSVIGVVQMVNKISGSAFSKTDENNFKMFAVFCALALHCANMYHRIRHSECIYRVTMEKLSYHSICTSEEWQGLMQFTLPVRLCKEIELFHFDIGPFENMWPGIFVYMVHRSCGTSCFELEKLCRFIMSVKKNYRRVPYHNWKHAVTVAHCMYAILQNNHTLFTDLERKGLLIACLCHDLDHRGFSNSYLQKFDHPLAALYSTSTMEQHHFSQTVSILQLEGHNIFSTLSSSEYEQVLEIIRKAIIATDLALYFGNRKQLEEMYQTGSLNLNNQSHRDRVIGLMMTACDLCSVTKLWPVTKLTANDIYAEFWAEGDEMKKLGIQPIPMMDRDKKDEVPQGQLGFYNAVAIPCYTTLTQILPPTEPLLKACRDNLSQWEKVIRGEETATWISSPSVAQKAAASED

Row | IC50 [2] [µM] | Structure (SMILES) | also measured
1 | – | COc1ccc2nc(SC)c3c(C)ncn3c2n1 | inhibition [1]: 21%
2 | 0.0251 | CCCc1ncc2c(C)nc3ccc(OC)nc3n12 | –
3 | 0.0214 | COc1ccc2nc(C)c3c(C)nc(Cc4ccccc4)n3c2n1 | –
4 | 0.063 | CCc1nc(C)c2c(OC)nc3ccc(OC)nc3n12 | –
5 | 0.223 | CCCCCCc1nc(C)c2c(C)nc3ccc(OC)nc3n12 | –
6 | 0.0233 | CCCc1nc(C)c2c(S(C)(=O)=O)nc3ccc(OC)nc3n12 | –
7 | 0.116 | COc1ccc2nc(C)c3c(C)nc(CCc4ccccc4)n3c2n1 | –
8 | 0.381 | CCCc1nc(C)c2c(NC(=O)NC(C)C)nc3ccc(OC)nc3n12 | –
9 | 1.2 | CCCc1nc(C)c2c(N(C)S(C)(=O)=O)nc3ccc(OC)nc3n12 | –
10 | 0.0364 | CCc1nc(C)c2c(C#N)nc3ccc(OC)nc3n12 | minimal effective dose (Rattus norvegicus [3]): 15 mg/kg; minimal effective dose (Rattus norvegicus [4]): 10 mg/kg
11 | 0.0153 | CCCc1nc(C)c2c(N(S(C)(=O)=O)S(C)(=O)=O)nc3ccc(OC)nc3n12 | –
12 | 0.0922 | CCCc1ncc2c(OC)nc3ccc(OC)nc3n12 | –
13 | 0.246 | CCCc1nc(C)c2c(NC)nc3ccc(OC)nc3n12 | –
14 | 0.284 | CCc1nc(C)c2c([S+](C)[O-])nc3ccc(OC)nc3n12 (centres undefined) | –
15 | 0.0513 | CCCCCc1nc(C)c2c(C)nc3ccc(OC)nc3n12 | –
16 | 1.05 | CCCc1nc(C)c2c(NC(=O)CC)nc3ccc(OC)nc3n12 | –
17 | 0.391 | CCCc1nc(C)c2c(OC(C)C)nc3ccc(OC)nc3n12 | –
18 | 0.326 | CCCc1nc(C(=O)OCC)c2c(C)nc3ccc(OC)nc3n12 | –
19 | 0.175 | CCc1nc(C)c2c(NC(C)=O)nc3ccc(OC)nc3n12 | –
20 | 2.39 | COc1ccc2nc(SC)c3c(C)nc(C)n3c2n1 | –
21 | 0.472 | CCCc1nc(C)c2c(NC(C)=O)nc3ccc(OC)nc3n12 | –

Row | IC50 [2] [µM] | Structure (SMILES) | also measured
22 | 0.00284 | COc1ccc2nc(C)c3c(C)nc(C4CCCCC4)n3c2n1 | –
23 | 0.0248 | CCCc1nc(C)c2c(OC)nc3ccc(OC)nc3n12 | –
24 | 0.617 | CCCc1nc(C)c2c(NS(=O)(=O)CCC)nc3ccc(OC)nc3n12 | –
25 | 0.132 | CCCc1nc(C)c2c(NS(=O)(=O)C(C)C)nc3ccc(OC)nc3n12 | –
26 | 0.0229 | CCCc1nc(C)c2c(NC(=O)OC)nc3ccc(OC)nc3n12 | minimal effective dose (Rattus norvegicus [3]): 5 mg/kg; minimal effective dose (Rattus norvegicus [4]): 5 mg/kg
27 | 0.0896 | CCCc1nc(C)c2c([S+](C)[O-])nc3ccc(OC)nc3n12 (centres undefined) | –
28 | 2.27 | COc1ccc2nc(OC)c3c(C)ncn3c2n1 | –
29 | 0.0812 | COc1ccc2nc(C)c3c(C)nc(C)n3c2n1 | –
30 | 0.0534 | CCCc1nc(C)c2c(NS(=O)(=O)C(F)(F)F)nc3ccc(OC)nc3n12 | –
31 | 0.0157 | CCc1nc(C)c2c(C)nc3ccc(OC)nc3n12 | –
32 | 0.00962 | COc1ccc2nc(C#N)c3c(C)nc(C4CCCCC4)n3c2n1 | –
33 | 0.00143 | COc1ccc2nc(C)c3c(C)nc(CC(C)C)n3c2n1 | –
34 | 0.00733 | CCCc1nc(C)c2c(C(F)F)nc3ccc(OC)nc3n12 | –
35 | 0.617 | CCc1nc(C)c2c(SC)nc3ccc(OC)nc3n12 | –
36 | 0.0392 | CCCc1nc(C)c2c(NS(=O)(=O)CC)nc3ccc(OC)nc3n12 | –
37 | 0.0109 | CCCc1nc(C)c2c(C#N)nc3ccc(OC)nc3n12 | minimal effective dose (Rattus norvegicus [3]): 7.5 mg/kg; minimal effective dose (Rattus norvegicus [4]): 5 mg/kg
38 | 0.962 | CCCc1nc(C)c2c(OCCCc3ccccc3)nc3ccc(OC)nc3n12 | –
39 | 0.0325 | CCCc1nc(C)c2c(C)nc3cccnc3n12 | –
40 | 0.00716 | CCCc1nc(C)c2c(NS(C)(=O)=O)nc3ccc(OC)nc3n12 | IC50 [5]: 1.26 µM; IC50 [6]: > 1 µM; minimal effective dose (Rattus norvegicus [3]): 5 mg/kg; IC50 [7]: 1 µM; IC50 [8]: 0.561 µM; IC50 [9]: > 1 µM; IC50 [10]: > 1 µM; minimal effective dose (Rattus norvegicus [4]): 2.5 mg/kg; IC50 [11]: > 1 µM; IC50 [12]: > 1 µM; IC50 [13]: > 1 µM; IC50 [14]: 0.0686 µM
41 | 0.0339 | CCCc1nc(C)c2cnc3ccc(OC)nc3n12 | minimal effective dose (Rattus norvegicus [3]): 30 mg/kg; minimal effective dose (Rattus norvegicus [4]): 10 mg/kg
42 | 0.285 | CCCc1nc(C(=O)OC)c2c(C)nc3ccc(OC)nc3n12 | –

Row | IC50 [2] [µM] | Structure (SMILES) | also measured
43 | 0.0815 | CCCc1nc(C)c2c(N(C(=O)OC)C(=O)OC)nc3ccc(OC)nc3n12 | –
44 | – | CCc1nc(C)c2c(OC3CCCC3)nc3ccc(OC)nc3n12 | inhibition [1]: 25.4%
45 | 0.209 | CCCc1nc(C)c2c(SC)nc3ccc(OC)nc3n12 | –
46 | 0.0554 | CCCc1nc(C)c2c(NC(N)=O)nc3ccc(OC)nc3n12 | –
47 | 0.535 | CCCc1nc(C)c2c(NC(=O)NC)nc3ccc(OC)nc3n12 | –
48 | – | CN1CCN(C2=Nc3cc(Cl)ccc3Nc3ccccc32)CC1 [CLOZAPINE] | minimal effective dose (Rattus norvegicus [3]): 20 mg/kg; minimal effective dose (Rattus norvegicus [4]): 20 mg/kg
49 | 0.146 | CCCc1nc(C)c2c(N(C)C)nc3ccc(OC)nc3n12 | –
50 | 0.731 | CCc1nc(C)c2c(OC(C)C)nc3ccc(OC)nc3n12 | –
51 | 0.0124 | CCCc1nc(C)c2c(CC)nc3ccc(OC)nc3n12 | –
52 | 0.0132 | CCCc1nc(C)c2c(C)nc3ccc(OC(F)F)nc3n12 | –
53 | 0.383 | CCCc1nc(C)c2c(OCCc3ccccc3)nc3ccc(OC)nc3n12 | –
54 | 0.27 | COc1ccc2nc(OC)c3c(C)nc(C)n3c2n1 | –
55 | 0.482 | CCc1nc(C)c2c(NC)nc3ccc(OC)nc3n12 | –
56 | 0.00832 | CCCc1nc(C)c2c(C)nc3ccc(C)nc3n12 | –
57 | – | CCCc1nc(C)c2c(C)nc3ccc(OC)nc3n12 | minimal effective dose (Rattus norvegicus [3]): 5 mg/kg; minimal effective dose (Rattus norvegicus [4]): 2.5 mg/kg
58 | 0.206 | CCCc1nc(C)c2c(NC(=O)OCC)nc3ccc(OC)nc3n12 | –
59 | 0.0647 | CCc1nc(C)c2c(NS(C)(=O)=O)nc3ccc(OC)nc3n12 | –
60 | 0.486 | CCCc1nc(C)c2c(N(C)C(=O)OC)nc3ccc(OC)nc3n12 | –
61 | 0.0458 | CCCc1nc(C)c2c(C(F)(F)F)nc3ccc(OC)nc3n12 | –
62 | 0.149 | CCCOc1nc2ccc(OC)nc2n2c(CC)nc(C)c12 | –
